Reference: ChEMBL document CHEMBL2169833, “Solubility-driven optimization of phosphodiesterase-4 inhibitors leading to a clinical candidate” (J Med Chem, 2012)
Values after ≈ are worked out from the molar mass of the structure shown. Values belong to the compound of their own block, whether it stands above or below them.

How the values were obtained:
[1] = Thermodynamic aqueous solubility of the compound at pH 6.8; type: physicochemical; conditions: buffer; for solubility thermodynamic: read-out: Therm_solubility
[2] = target: 3',5'-cyclic-AMP phosphodiesterase 4D (Homo sapiens, UniProt Q08499); assay: Inhibition of human PDE4D-mediated [3H]CAMP hydrolysis after 30 to 60 mins by scintillation proximity assay
Outline: (§1)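 Enzyme was diluted in 10 mM Tris-HCl pH 7.5 with 1 mM EDTA to give 10–30% substrate hydrolysis. Substrate was [3H]-cAMP (0.1 μCi) with 1 μM cAMP. Inhibitors were tested at 10 concentrations with 1% DMSO, 30−60 min at room temperature, stopped with PDE SPA beads and counted. IC50 came from curves. Mean of ≥2 experiments in duplicate, SEM where n ≥ 3.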

Phosphodiesterase 4 = Phosphodiesterase 4 (Homo sapiens, UniProt P27815+Q08499+Q07343+Q08493); assay: Inhibition of PDE4 in human PBMC assessed as inhibition of LPS-induced TNFalpha production incubated for 10 mins prior to LPS-challenge measured after 20 hrs by sandwich ELISA
Outline: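 Human PBMC were isolated from normal donors by Ficoll−Hypaque and grown at 1 × 10⁶ cells/mL in RPMI1640 with 10% FCS. Compound was preincubated 10 min, then LPS added (10 ng/mL, stock added). Cells were incubated 20 h at 37 °C in 5% CO₂. Supernatant TNF-α was measured by sandwich ELISA at OD405 (sensitivity ~10 pg/mL). IC50 came from inhibition curves.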

[3] = target: 3',5'-cyclic-AMP phosphodiesterase 4A (Homo sapiens, UniProt P27815); assay: Inhibition of human PDE4A-mediated [3H]CAMP hydrolysis after 30 to 60 mins by scintillation proximity assay; outline: as §1
[4] = (§2) Oral bioavailability in rat at 4.2 umol/kg; type: ADME, organism-based; conditions: in vivo, 4.2 umol/kg
Outline: (§3)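 Rat PK after iv and po dosing, some compounds given as the potassium or sodium salt. Vehicle was PBS or 25/75 PEG200/PBS. Dose matched formulation strength: iv 1.05, 2.1 or 4.2 μmol/kg; po 2.1 or 4.2 μmol/kg. For some compounds iv and po used the same dose (2.1 or 4.2 μmol/kg).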

[5] = target: 3',5'-cyclic-AMP phosphodiesterase 4B (Homo sapiens, UniProt Q07343); assay: Inhibition of human PDE4B-mediated [3H]CAMP hydrolysis after 30 to 60 mins by scintillation proximity assay; outline: as §1
[6] = Clearance in rat at 1.05 umol/kg, iv; type: ADME, organism-based; conditions: in vivo; outline: as §3
[7] = Cmax in rat at 2.1 umol/kg, po; type: ADME, organism-based; parameters: dose 2.1 umol/kg, route oral; conditions: in vivo; outline: as §3
[8] = Tmax in rat at 2.1 umol/kg, po; type: ADME, organism-based; conditions: in vivo; outline: as §3
[9] = Oral bioavailability in rat at 2.1 umol/kg; type: ADME, organism-based; conditions: in vivo, 2.1 umol/kg; outline: as §3
[10] = AUC total in rat at 2.1 umol/kg, po; type: ADME, organism-based, Plasma; conditions: plasma, 2.1 umol/kg; outline: as §3
[11] = Half life in rat at 2.1 umol/kg, po; type: ADME, organism-based; conditions: in vivo; outline: as §3
[12] = Volume of distribution at steady state in rat at 1.05 umol/kg, iv; type: ADME, organism-based; conditions: in vivo, read-out: Vdss; outline: as §3
Rattus norvegicus [13] = assay: Antiinflammatory activity in po dosed ovalbumin-sensitized Brown Norway rat assessed as inhibition of ovalbumin-induced eosinophil influx into BALF administered 2 hrs prior to ovalbumin-challenge measured after 24 hrs; type: functional
Outline: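 Brown Norway rats were actively sensitized and dosed orally at 0.3, 1 or 3 mg/kg, or with vehicle PEG200:saline 1:1, 2 h before inhaled ovalbumin challenge. Saline-challenged rats served as controls. Eosinophils were counted in BAL fluid 24 h after challenge. Mean ± SEM, 5−10 animals per group. ED50 was estimated.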

[14] = AUC total in po dosed rat; type: ADME, organism-based; conditions: plasma; outline: as §3
[15] = Thermodynamic solubility of the compound at pH 1; type: physicochemical; conditions: buffer
[16] = Volume of distribution at steady state in iv dosed rat; type: ADME, organism-based; conditions: in vivo, read-out: Vdss; outline: as §3
Rattus norvegicus [17] = assay: Half life in po dosed rat; type: ADME, organism-based; conditions: in vivo; outline: as §3
[18] = Clearance in iv dosed rat; type: ADME, organism-based; conditions: in vivo; outline: as §3
[19] = Cmax in po dosed rat; type: ADME, organism-based; parameters: route oral; conditions: in vivo; outline: as §3
[20] = Tmax in po dosed rat; type: ADME, organism-based; conditions: in vivo; outline: as §3
[21] = Oral bioavailability in rat; type: ADME, organism-based; conditions: in vivo; outline: as §3
[22] = Half life in rat at 4.2 umol/kg, po; type: ADME, organism-based; conditions: in vivo; outline: as §3
[23] = Tmax in rat at 4.2 umol/kg, po; type: ADME, organism-based; conditions: in vivo; outline: as §3
Rattus norvegicus [24] = assay: as §2; type: ADME, organism-based; conditions: in vivo; outline: as §3
[25] = Volume of distribution at steady state in rat at 2.1 umol/kg, iv; type: ADME, organism-based; conditions: in vivo, read-out: Vdss; outline: as §3
Rattus norvegicus [26] = assay: (§4) AUC total in rat at 4.2 umol/kg, po; type: ADME, organism-based, Plasma; conditions: in vivo; outline: as §3
[27] = Volume of distribution at steady state in rat at 4.2 umol/kg, iv; type: ADME, organism-based; conditions: in vivo, read-out: Vdss; outline: as §3
[28] = Cmax in rat at 4.2 umol/kg, po; type: ADME, organism-based; parameters: dose 4.2 umol/kg, route oral; conditions: in vivo; outline: as §3
[29] = as §4; type: ADME, organism-based, Plasma; conditions: plasma, 4.2 umol/kg; outline: as §3
[30] = Clearance in rat at 4.2 umol/kg, iv; type: ADME, organism-based; conditions: in vivo; outline: as §3

3',5'-cyclic-AMP phosphodiesterase 4B, sequence (Q07343 whole entry): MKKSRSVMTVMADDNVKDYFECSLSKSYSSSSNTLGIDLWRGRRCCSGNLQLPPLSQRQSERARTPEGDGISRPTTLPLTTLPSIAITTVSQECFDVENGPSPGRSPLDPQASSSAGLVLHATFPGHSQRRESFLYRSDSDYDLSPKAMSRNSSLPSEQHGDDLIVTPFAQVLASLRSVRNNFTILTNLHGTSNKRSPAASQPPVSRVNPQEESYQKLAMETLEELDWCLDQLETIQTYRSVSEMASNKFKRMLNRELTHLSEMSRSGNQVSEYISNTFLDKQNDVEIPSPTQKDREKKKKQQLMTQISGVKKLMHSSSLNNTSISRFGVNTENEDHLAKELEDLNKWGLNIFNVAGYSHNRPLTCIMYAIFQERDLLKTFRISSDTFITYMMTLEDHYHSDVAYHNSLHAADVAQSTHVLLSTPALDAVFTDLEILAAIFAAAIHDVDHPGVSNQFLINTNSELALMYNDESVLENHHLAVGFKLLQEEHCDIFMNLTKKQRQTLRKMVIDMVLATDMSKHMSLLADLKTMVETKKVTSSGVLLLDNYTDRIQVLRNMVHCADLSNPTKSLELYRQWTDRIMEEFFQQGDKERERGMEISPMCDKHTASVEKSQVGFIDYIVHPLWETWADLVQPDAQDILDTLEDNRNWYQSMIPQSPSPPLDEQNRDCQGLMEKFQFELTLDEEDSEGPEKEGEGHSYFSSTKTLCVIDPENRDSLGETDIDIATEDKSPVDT
3',5'-cyclic-AMP phosphodiesterase 4A, sequence (P27815 whole entry): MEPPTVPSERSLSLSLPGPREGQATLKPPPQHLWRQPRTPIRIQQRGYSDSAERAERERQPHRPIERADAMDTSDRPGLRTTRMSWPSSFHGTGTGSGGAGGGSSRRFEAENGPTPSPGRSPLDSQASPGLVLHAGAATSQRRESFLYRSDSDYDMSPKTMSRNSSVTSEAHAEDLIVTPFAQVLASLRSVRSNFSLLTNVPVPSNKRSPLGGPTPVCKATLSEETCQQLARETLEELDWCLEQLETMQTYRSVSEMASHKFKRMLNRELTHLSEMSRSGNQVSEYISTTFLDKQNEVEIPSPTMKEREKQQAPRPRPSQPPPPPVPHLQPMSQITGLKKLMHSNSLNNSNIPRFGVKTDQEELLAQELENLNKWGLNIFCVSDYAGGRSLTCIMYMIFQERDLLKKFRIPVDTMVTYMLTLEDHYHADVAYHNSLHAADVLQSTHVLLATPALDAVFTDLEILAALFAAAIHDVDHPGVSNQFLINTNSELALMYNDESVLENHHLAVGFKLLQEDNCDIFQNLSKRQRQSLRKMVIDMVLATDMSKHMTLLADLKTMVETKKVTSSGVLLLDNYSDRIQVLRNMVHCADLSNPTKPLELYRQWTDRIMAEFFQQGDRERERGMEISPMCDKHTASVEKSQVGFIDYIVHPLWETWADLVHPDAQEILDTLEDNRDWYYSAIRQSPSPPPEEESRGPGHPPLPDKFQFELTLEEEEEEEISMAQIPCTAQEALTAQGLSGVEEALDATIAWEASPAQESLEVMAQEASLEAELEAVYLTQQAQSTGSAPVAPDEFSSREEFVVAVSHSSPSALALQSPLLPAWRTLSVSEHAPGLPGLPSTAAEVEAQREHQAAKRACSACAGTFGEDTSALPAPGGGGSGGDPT
3',5'-cyclic-AMP phosphodiesterase 4D, sequence (Q08499 whole entry): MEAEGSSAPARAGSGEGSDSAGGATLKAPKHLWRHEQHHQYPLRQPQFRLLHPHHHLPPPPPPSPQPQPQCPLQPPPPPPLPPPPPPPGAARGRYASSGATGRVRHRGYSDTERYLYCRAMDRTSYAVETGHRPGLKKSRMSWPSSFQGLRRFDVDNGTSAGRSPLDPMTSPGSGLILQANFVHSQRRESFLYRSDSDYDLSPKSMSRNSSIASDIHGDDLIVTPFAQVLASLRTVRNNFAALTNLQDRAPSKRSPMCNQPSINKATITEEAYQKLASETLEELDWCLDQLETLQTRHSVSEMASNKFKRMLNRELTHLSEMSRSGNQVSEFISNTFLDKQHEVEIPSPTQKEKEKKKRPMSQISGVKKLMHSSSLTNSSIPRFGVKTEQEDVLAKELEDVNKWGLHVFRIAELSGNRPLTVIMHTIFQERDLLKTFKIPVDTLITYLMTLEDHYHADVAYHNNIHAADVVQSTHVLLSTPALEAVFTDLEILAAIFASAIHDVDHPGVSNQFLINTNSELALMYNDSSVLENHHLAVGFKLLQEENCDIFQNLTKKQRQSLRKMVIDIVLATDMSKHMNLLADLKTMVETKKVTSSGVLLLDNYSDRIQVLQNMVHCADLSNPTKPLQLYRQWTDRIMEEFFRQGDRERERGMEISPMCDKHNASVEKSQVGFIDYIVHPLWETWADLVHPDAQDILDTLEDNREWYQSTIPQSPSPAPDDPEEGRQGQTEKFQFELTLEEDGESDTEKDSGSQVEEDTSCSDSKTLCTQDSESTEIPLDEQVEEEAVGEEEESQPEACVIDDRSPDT

Therm_solubility [1]: 430 µg/mL
IC50 [2]: 41 nM
IC50 (Phosphodiesterase 4): 53 nM
IC50 [3]: 160 nM
bioavailability [4]: 92%
IC50 [5]: 93 nM
Compound: N#Cc1cccc(-c2nc([C@H]3CC[C@H](C(=O)O)CC3)cc3cccnc23)c1

clearance [6]: 0.98 mL/min/kg
Cmax [7]: 4.49 µM
Tmax [8]: 2.88 h
bioavailability [9]: 149%
AUC [10]: 54.4 µM·h
half-life [11]: 7 h
Vd [12]: 0.25 L/kg
Compound: O=C([O-])C1CCN(c2cc3cccnc3c(-c3cccc(OC(F)(F)F)c3)n2)CC1.[Na+]

Compound: O=C(O)[C@H]1CC[C@H](c2cc3cccnc3c(-c3cccc(OC(F)(F)F)c3)n2)CC1
inhibition (Rattus norvegicus [13]): Dose-dependent effect

AUC [14]: 8.72 µM·h
solubility thermodynamic [1]: 2 µg/mL (≈ 5.43 µM)
Therm_solubility [15]: 0.04 µg/mL
IC50 (Phosphodiesterase 4): 67.6 nM
Vd [16]: 0.37 L/kg
t1/2 (Rattus norvegicus [17]): 12 h
clearance [18]: 2.34 mL/min/kg
Cmax [19]: 2.4 µM
Tmax [20]: 3.5 h
bioavailability [21]: 8%
Compound: O=C(O)c1ccc(-c2cc3cccnc3c(-c3ccc4nonc4c3)n2)cc1

half-life [22]: 17 h
Tmax [23]: 2.88 h
F (Rattus norvegicus [24]): 70%
Vd [25]: 0.24 L/kg
AUC (Rattus norvegicus [26]): 3919 µM·min
Compound: O=C([O-])C1CCN(c2cc3cccnc3c(-c3cccc(F)c3)n2)CC1.[Na+]

solubility thermodynamic [1]: 378 µg/mL (≈ 996 µM)
IC50 [2]: 51 nM
IC50 [3]: 587 nM
IC50 [5]: 1330 nM
Compound: CSc1cccc(-c2nc(N3CCC(C(=O)O)CC3)cc3cccnc23)c1

solubility thermodynamic [1]: 1950 µg/mL (≈ 4670 µM)
IC50 [2]: 30 nM
IC50 [3]: 371 nM
IC50 [5]: 225 nM
Compound: O=C(O)C1CCN(c2cc3cccnc3c(-c3cccc(OC(F)(F)F)c3)n2)CC1

solubility thermodynamic [1]: > 1000 µg/mL
IC50 [2]: 45 nM
IC50 (Phosphodiesterase 4): 1930 nM
IC50 [3]: 537 nM
IC50 [5]: 615 nM
Compound: COc1cccc(-c2nc(N3CCC(C(=O)O)CC3)cc3cccnc23)c1

half-life [22]: 193 h
Tmax [23]: 25 h
Vd [27]: 0.25 L/kg
Cmax [28]: 8.3 µM
AUC [29]: 1880 µM·h
clearance [30]: 0.22 mL/min/kg
Compound: N#Cc1cccc(-c2nc([C@H]3CC[C@H](C(=O)[O-])CC3)cc3cccnc23)c1.[K+]

clearance [6]: 0.65 mL/min/kg
Cmax [7]: 3.6 µM
Tmax [8]: 7.42 h
bioavailability [9]: 107%
AUC [10]: 84 µM·h
half-life [11]: 29 h
Vd [12]: 0.36 L/kg
Compound: O=C([O-])[C@H]1CC[C@H](c2cc3cccnc3c(-c3cccc(OC(F)(F)F)c3)n2)CC1.[K+]
